Screening data from PubChem.
Mdm2-MdmX inh: disrupts the human Mdm2-MdmX interaction; O15151+Q00987; SaOS-2 split-luciferase Mdm2/MdmX complementation, luminescence; inhibition, % at 8 µM; 3% of 330,000 active; AID 485346;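 active = inhibition of at least 50% at 8 µM in the primary screen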
Beta apoptosis: beta cell apoptosis inhibition; INS-1E cytokine-induced death, ATP luminescence, 48 h; percent of positive-control rescue, neutral wells zero; protection from apoptosis, % (concentration not given with the values); 0.8% of 300,000 active; AID 435005;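 active = Every replicate reaches about 75%, or at least half do and their mean reaches it too, limit read from the data; inconclusive = At least half of replicates reach the limit but their mean does not; inactive = Under half of replicates reach the limit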;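 note: 0% = cytokine-treated negative control wells and 100% = positive control rescue; higher means more ATP so stronger rescue from cytokine killing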
CSC inhib: cancer stem cell inhibition. inhibition, % at 7.5 µM. cancer stem cell-like cells viability, luminescence. 1.1% of 300,000 active. AID 2717; in the data active = inhibition above about 75%; inconclusive = no clear call, values can overlap the other calls; tested in HMLE shEcad cells
T cruzi inh: T. cruzi replication inhibition; inhibition, % (no concentration beside the values); 1.4% of 300,000 active; T. cruzi beta-gal in NIH3T3, luminescence, 90 h; AID 1885;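 active = mean inhibition across valid replicates above about 55%, limit read from the data; inconclusive = mean below that limit but half or more replicates reach it; inactive = mean below it, under half of replicates reach it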;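 note: signal also drops with host cell toxicity which is not excluded here; 0% = plate median of DMSO wells and 100% = zero luminescence signal; higher percent means less beta-gal luminescence so fewer parasites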
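Assay system: NIH/3T3 fibroblasts plus reporter T. cruzi. Amount: NIH/3T3 cells, 5,000 per well. Buffer or medium: DMEM, 2% fetal bovine serum. Doses: compound pinned at 50 nL/well, DMSO. Schedule: ≥90 h infection period, 3 h prior cell attachment. Signal: luminescent β-galactosidase signal after 60 min lysis. Read-out: parasite load inhibition, %.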
SKKanGAS inh: blocks kanamycin growth of S. pyogenes SKKanGAS strain | BacTiter-Glo, 6 h | inhibition, % at 7.5 µM | 1.3% of 300,000 active | AID 1662;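 active = mean replicate score, as percent of positive control median, at least 50; inconclusive = mean below 50 but one replicate at or above 50; inactive = mean and every replicate below 50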;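 note: strain carries kanamycin resistance gene driven by streptokinase promoter and grows in 40 µg/ml kanamycin; loss of luminescence reflects streptokinase promoter inhibition or plain growth inhibition; 0% = median of DMSO wells and 100% = positive control at its reference dose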
Calb FLC: affects C. albicans growth with fluconazole | C. albicans CaCi-2 (fluconazole-resistant clinical isolate) + fluconazole, Alamar Blue growth, 48 h | 0.57% of 300,000 active | growth inhibition, % (no concentration beside the values);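 active = growth inhibition above about 58% in most replicates, limit read from the data, passing the limit was not always enough; inconclusive = exactly half the replicates above a set limit; inactive = most replicates below a set limit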;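 note: all wells also contain fluconazole at 8 µg/ml as a sub-toxic cotreatment; 0% = median of DMSO wells and 100% = median of geldanamycin control wells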
Mdm2-MdmX conf: confirmation of human Mdm2/MdmX interaction inhibitors; Mdm2-MdmX binding, luminescent assay; shares compounds with Mdm2-MdmX inh; inhibition, % at 8 µM; 55% of 10,000 active; in the data active = inhibition above about 40%
FLuc counter: inhibits full-length luciferase, flagging false Mdm2/MdmX hits; shares compounds with Mdm2-MdmX inh; SaOS-2 full-length luciferase counterscreen, luminescence; inhibition, % at 8 µM; 77% of 6,200 active; AID 504607;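 active = mean inhibition at 8 µM reaching about 37%, which flags the compound as non-specific, limit read from the data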;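 note: p53-null SaOS-2 cells with luciferase driven by a doxycycline-inducible promoter; compound on cells about two nights before reading with doxycycline added after day one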
* = called active by the depositor. A selection: hits, their analogues and other compounds. The true share with any hit is near 5.7%.

What do the screens show for `Cc1ccc(S(=O)(=O)NC(=O)Nc2cccc(S(=O)(=O)N(C)C)c2)cc1`?
Mdm2-MdmX inh: -4.5; Beta apoptosis: -7.7; CSC inhib: -2.3

Results for CC1CC(=O)c2c(cc3c(-c4c(O)cc(O)c5c(O)c6c(cc45)OC(C)CC6=O)c(O)cc(O)c3c2O)O1 (configuration not stated) ?
Mdm2-MdmX inh: 100.3*; Beta apoptosis: 98.3*; CSC inhib: -1.3; T cruzi inh: 71.4*; SKKanGAS inh: 107.4*; Calb FLC: -16.4; Mdm2-MdmX conf: 93.2*; FLuc counter: 5.5

Results for O=C(Cc1cccs1)N/N=C/C=C\c1ccco1 ?
Mdm2-MdmX inh: -10.4; Beta apoptosis: -3.1; CSC inhib: -1.5; T cruzi inh: -4.3; SKKanGAS inh: 7.2; Calb FLC: 2.4

How did CCOC(=O)C1(Nc2nccs2)Sc2ccccc2NC1=O (configuration not stated) do in these assays?
Mdm2-MdmX inh: 56.7*; Beta apoptosis: -2.1; CSC inhib: 52.1; T cruzi inh: -4.5; SKKanGAS inh: -19.3; Calb FLC: -17.3; Mdm2-MdmX conf: 62.0*; FLuc counter: 58.0*

Results for O=c1c2cc(N3CCOCC3)ccc2[nH]c(=S)n1CCCN1CCN(c2ccccc2F)CC1 ?
Mdm2-MdmX inh: 57.6*; Beta apoptosis: 1.6; Mdm2-MdmX conf: 32.1

Results for COc1ccc(/C=C(\NC(=O)c2ccc(C)cc2)C(=O)Nc2ccc(C(=O)O)cc2)cc1 ?
Mdm2-MdmX inh: -11.7; Beta apoptosis: -3.5; CSC inhib: -2.7; T cruzi inh: -6.1; SKKanGAS inh: -3.5; Calb FLC: 2.1

How did CCC1=Nc2cc(C(=O)NCC3CCCO3)ccc2Sc2ccc(Cl)cc21 (configuration not stated) do in these assays?
Mdm2-MdmX inh: 64.7*; Beta apoptosis: 16.4; CSC inhib: 58.1; T cruzi inh: 22.5; SKKanGAS inh: 7.4; Calb FLC: 8.0; Mdm2-MdmX conf: 55.0*; FLuc counter: 44.8*

Results for COCc1ccc(CN2CCC(C(=O)Nc3cccc(-c4cscn4)c3)CC2)o1 ?
Mdm2-MdmX inh: 20.2; Beta apoptosis: -10.4; CSC inhib: -5.4; T cruzi inh: -5.4; SKKanGAS inh: -6.7; Calb FLC: -2.8

How did COc1ccc(S(=O)(=O)N[C@@H](CSCc2ccccc2)C(=O)O)cc1 do in these assays?
Mdm2-MdmX inh: 15.4; Beta apoptosis: -1.4; CSC inhib: 2.7; Calb FLC: -3.7

Results for COc1ccc(C(=O)c2ccc3oc(-c4ccc(OC)cc4)c(-c4ccc(O)cc4)c3c2)cc1 ?
Mdm2-MdmX inh: 66.0*; Beta apoptosis: 22.3; CSC inhib: 104.3*; Mdm2-MdmX conf: 13.7

How did CCOC(=O)c1oc2ccc(OC)cc2c1NC(=O)CN1CCN(C)CC1 do in these assays?
Mdm2-MdmX inh: -10.3; CSC inhib: 3.4; T cruzi inh: 4.7; SKKanGAS inh: 16.1; Calb FLC: -0.6

How did Cc1c(C(=O)Nc2cccc(Cl)c2)oc2ccc(S(=O)(=O)N3CCC4(CC3)OCCO4)cc12 do in these assays?
Mdm2-MdmX inh: 60.5*; Beta apoptosis: 34.8; CSC inhib: -1.6; T cruzi inh: -4.3; SKKanGAS inh: 4.8; Calb FLC: -9.8; Mdm2-MdmX conf: 67.0*; FLuc counter: 32.3

Results for Cc1ccc(C)c(NC(=O)CN(C)C(=O)Cn2c(=O)oc3ccccc32)c1 ?
Mdm2-MdmX inh: 20.2; CSC inhib: -2.3; T cruzi inh: -11.1; SKKanGAS inh: -1.2; Calb FLC: -2.7

How did CCOc1ccc(NC(=O)C(Cc2ccccc2)N2C(=O)c3cccc4cccc(c34)C2=O)cc1 (configuration not stated) do in these assays?
Mdm2-MdmX inh: 50.2*; Beta apoptosis: 12.9; CSC inhib: 1.3; T cruzi inh: -13.5; SKKanGAS inh: -7.6; Calb FLC: 16.9; Mdm2-MdmX conf: 47.2*; FLuc counter: 97.7*

How did CCOc1ccccc1C(=O)N/N=C/c1coc2ccc(C)cc2c1=O do in these assays?
Mdm2-MdmX inh: 78.6*; Beta apoptosis: -4.1; CSC inhib: -6.7; Calb FLC: -20.5; Mdm2-MdmX conf: 28.6

Results for COc1cccc(C(=O)Nc2ccc(N3CCN(C(=O)c4cccs4)CC3)cc2)c1 ?
Mdm2-MdmX inh: 60.6*; Beta apoptosis: 6.5; CSC inhib: 12.1; T cruzi inh: -78.7; SKKanGAS inh: -1.5; Calb FLC: -29.5; Mdm2-MdmX conf: 57.2*; FLuc counter: 60.3*

What do the screens show for `COC(=O)CCS(=O)(=O)c1nc(-c2ccccc2)cc(C(F)(F)F)n1`?
Mdm2-MdmX inh: 83.7*; Beta apoptosis: 28.0; T cruzi inh: -38.4; SKKanGAS inh: 7.3; Calb FLC: 5.7; Mdm2-MdmX conf: 100.2*; FLuc counter: 51.4*

What do the screens show for `Oc1ccc(Br)cc1-c1ccnn1-c1ccccc1`?
Mdm2-MdmX inh: 64.0*; Beta apoptosis: 5.3; CSC inhib: 68.8; T cruzi inh: -5.5; SKKanGAS inh: -1.6; Calb FLC: -10.7; Mdm2-MdmX conf: 57.2*; FLuc counter: 50.3*

Results for COc1ccc(-c2oc(=O)c3cc(OC)c(OC)cc3c2/C=C/c2ccc(OC(C)=O)cc2)cc1 ?
Mdm2-MdmX inh: 60.3*; Beta apoptosis: 2.9; Mdm2-MdmX conf: 38.0; FLuc counter: 62.8*

What do the screens show for `COc1cccc(/C=N/NC(=O)CNC(=O)c2ccc3c(c2)OCCO3)c1O`?
Mdm2-MdmX inh: 20.3; Beta apoptosis: 14.5; CSC inhib: 10.2; T cruzi inh: -16.4; SKKanGAS inh: -8.3; Calb FLC: -56.8

Results for COc1ccccc1OCC(=O)Nc1cc(C(F)(F)F)ccc1-n1cncn1 ?
Mdm2-MdmX inh: -5.6; Beta apoptosis: 1.8; CSC inhib: -6.0; T cruzi inh: -14.3; SKKanGAS inh: 2.0; Calb FLC: -0.5

What do the screens show for `CC(C)NCC(O)Cn1c2c(c3ccccc31)CCc1c-2cnn1-c1ccccc1` (configuration not stated)?
Mdm2-MdmX inh: 98.1*; Beta apoptosis: 113.4*; CSC inhib: 14.3; T cruzi inh: 39.6; SKKanGAS inh: 3.8; Calb FLC: -16.3; Mdm2-MdmX conf: 73.7*; FLuc counter: 12.2

What do the screens show for `CCCCn1c2nc3ccccc3nc2c2c(=O)n(C(C)CC)cnc21` (configuration not stated)?
Mdm2-MdmX inh: 17.6; Beta apoptosis: 7.5; CSC inhib: -0.9; T cruzi inh: 22.6; SKKanGAS inh: 26.0; Calb FLC: 29.9
